In ChEMBL document CHEMBL4392821:
Active and inactive are the calls of the source. No cut-off for these calls is given here. Square brackets hold non-standard residues; d marks the D form. Peptide text beside a SMILES is read from it. * marks the point of attachment. ξ: configuration not given here. X1 = CCCCCCCCCCCCCCCC(=O)OCC(C*)OC(=O)CCCCCCCCCCCCCCC; Palmitoyl = CCCCCCCCCCCCCCCC(=O)*; ξC = NC(CS)C(=O)O

Assays:
[1] = species on record: Homo sapiens; assay: Agonist activity at human TLR2/TLR1 W258A mutant expressed in HEK293T cells coexpressing NF-kappaB-driven luciferase reporter at 100 nM after 6 hrs by luciferase reporter gene assay; type: cell-based
In short: (§1)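 HEK293T cells stably carrying an NF-κB-driven luciferase reporter, in DMEM, were plated 18 h before transfection. They were co-transfected by lipofection with WT or point-mutant human TLR(2–1) and TLR(1–2) ectodomain/TIR-swap chimeras, and expression was checked by immunoblot. After 24 h, cells were stimulated for 6 h with 100 nM agonist or 20 or 50 ng/mL Pam3CSK4, then lysed for a luciferase read-out.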

[2] = species on record: Homo sapiens; assay: Agonist activity at human TLR2/TLR1 I319A mutant expressed in HEK293T cells coexpressing NF-kappaB-driven luciferase reporter at 100 nM after 6 hrs by luciferase reporter gene assay; type: cell-based; in short: as §1
[3] = species on record: Homo sapiens; assay: Agonist activity at human TLR2/TLR1 Y320A mutant expressed in HEK293T cells coexpressing NF-kappaB-driven luciferase reporter at 100 nM after 6 hrs by luciferase reporter gene assay; type: cell-based; in short: as §1
[4] = molecular target: T1, Toll-like receptor 1 (Homo sapiens) (UniProt Q15399); assay: Induction of human TLR1 homodimerization expressed in insect Hi5 cells by size exclusion chromatography
T1 sequence (whole entry): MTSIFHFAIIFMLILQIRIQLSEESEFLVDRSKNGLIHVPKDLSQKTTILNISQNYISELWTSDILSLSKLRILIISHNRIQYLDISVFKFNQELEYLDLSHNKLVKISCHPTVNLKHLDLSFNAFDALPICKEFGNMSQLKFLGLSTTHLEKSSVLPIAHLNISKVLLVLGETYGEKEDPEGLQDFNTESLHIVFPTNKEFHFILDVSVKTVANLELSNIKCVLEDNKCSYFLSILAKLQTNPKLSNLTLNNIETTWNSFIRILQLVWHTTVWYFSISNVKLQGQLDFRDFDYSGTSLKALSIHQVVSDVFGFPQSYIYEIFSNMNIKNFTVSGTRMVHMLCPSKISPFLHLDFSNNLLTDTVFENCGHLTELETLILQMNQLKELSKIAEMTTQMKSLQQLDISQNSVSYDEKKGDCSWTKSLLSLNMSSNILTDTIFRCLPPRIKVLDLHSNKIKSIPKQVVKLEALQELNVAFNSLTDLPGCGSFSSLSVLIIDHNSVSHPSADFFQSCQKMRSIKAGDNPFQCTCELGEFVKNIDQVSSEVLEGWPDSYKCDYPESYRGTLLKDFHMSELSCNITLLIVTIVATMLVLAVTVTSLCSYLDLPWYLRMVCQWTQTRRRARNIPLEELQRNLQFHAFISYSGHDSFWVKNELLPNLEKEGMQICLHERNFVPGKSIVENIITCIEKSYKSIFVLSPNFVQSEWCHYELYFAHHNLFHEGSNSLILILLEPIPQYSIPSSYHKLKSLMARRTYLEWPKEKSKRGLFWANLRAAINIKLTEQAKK
In short: (§2)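 Human TLR1 and TLR2 ectodomains were made in Hi5 insect cells, partially deglycosylated, and had the protein A tag cleaved by thrombin before purification. Protein at 1 μM (each alone, or both together) was incubated with 30 μM ligand in 25 mM HEPES pH 8.0, 150 mM NaCl, 10% DMSO for 4 h at room temperature. Dimer formation was then analysed by analytical gel filtration on Superdex 200.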

[5] = species on record: Homo sapiens; assay: Agonist activity at human TLR2/TLR1 F312A mutant expressed in HEK293T cells coexpressing NF-kappaB-driven luciferase reporter at 100 nM after 6 hrs by luciferase reporter gene assay; type: cell-based; in short: as §1
[6] = species on record: Homo sapiens; assay: Agonist activity at human TLR2/TLR1 F314A mutant expressed in HEK293T cells coexpressing NF-kappaB-driven luciferase reporter at 100 nM after 6 hrs by luciferase reporter gene assay; type: cell-based; in short: as §1
[7] = species on record: Homo sapiens; assay: Agonist activity at human TLR2/TLR1 V339A mutant expressed in HEK293T cells coexpressing NF-kappaB-driven luciferase reporter at 100 nM after 6 hrs by luciferase reporter gene assay; type: cell-based; in short: as §1
[8] = species on record: Homo sapiens; assay: Agonist activity at human TLR2/TLR1 H340A mutant expressed in HEK293T cells coexpressing NF-kappaB-driven luciferase reporter at 100 nM after 6 hrs by luciferase reporter gene assay; type: cell-based; in short: as §1
[9] = species on record: Homo sapiens; assay: Agonist activity at human TLR1/TLR2 Y323A mutant expressed in HEK293T cells coexpressing NF-kappaB-driven luciferase reporter at 100 nM after 6 hrs by luciferase reporter gene assay; type: cell-based; in short: as §1
[10] = species on record: Homo sapiens; assay: Agonist activity at human TLR1/TLR2 Y325A mutant expressed in HEK293T cells coexpressing NF-kappaB-driven luciferase reporter at 100 nM after 6 hrs by luciferase reporter gene assay; type: cell-based; in short: as §1
[11] = species on record: Homo sapiens; assay: Agonist activity at human TLR1/TLR2 V348A mutant expressed in HEK293T cells coexpressing NF-kappaB-driven luciferase reporter at 100 nM after 6 hrs by luciferase reporter gene assay; type: cell-based; in short: as §1
[12] = species on record: Homo sapiens; assay: Agonist activity at human TLR1/TLR2 F349A mutant expressed in HEK293T cells coexpressing NF-kappaB-driven luciferase reporter at 100 nM after 6 hrs by luciferase reporter gene assay; type: cell-based; in short: as §1
[13] = species on record: Homo sapiens; assay: Agonist activity at human TLR1/TLR2 D327A mutant expressed in HEK293T cells coexpressing NF-kappaB-driven luciferase reporter at 100 nM after 6 hrs by luciferase reporter gene assay; type: cell-based; in short: as §1
[14] = species on record: Homo sapiens; assay: Agonist activity at human TLR1/TLR2 L328A mutant expressed in HEK293T cells coexpressing NF-kappaB-driven luciferase reporter at 100 nM after 6 hrs by luciferase reporter gene assay; type: cell-based; in short: as §1
[15] = species on record: Homo sapiens; assay: Agonist activity at human TLR1/TLR2 Y332A mutant expressed in HEK293T cells coexpressing NF-kappaB-driven luciferase reporter at 100 nM after 6 hrs by luciferase reporter gene assay; type: cell-based; in short: as §1
[16] = species on record: Homo sapiens; assay: Agonist activity at human TLR1/TLR2 L350A mutant expressed in HEK293T cells coexpressing NF-kappaB-driven luciferase reporter at 100 nM after 6 hrs by luciferase reporter gene assay; type: cell-based; in short: as §1
[17] = species on record: Homo sapiens; assay: Agonist activity at human TLR1/TLR2 Y376 mutant expressed in HEK293T cells coexpressing NF-kappaB-driven luciferase reporter at 100 nM after 6 hrs by luciferase reporter gene assay; type: cell-based; in short: as §1
[18] = molecular target: T2, Toll-like receptor 1/2 (Homo sapiens) (UniProt O60603+Q15399); assay: Antagonist activity at TLR2/TLR1 in human THP1 cells assessed as reduction in diprovoci-induced TNF production at 5 uM pre-incubated for 1 hr before diprovocim stimulation for 4 hrs by ELISA method; type: cell-based
[19] = molecular target: T2, Toll-like receptor 1/2 (Homo sapiens); assay: Antagonist activity at TLR2/TLR1 in human THP1 cells assessed as reduction in diprovoci-induced TNF production at 50 uM pre-incubated for 1 hr before diprovocim stimulation for 4 hrs by ELISA method; type: cell-based
[20] = molecular target: T2, Toll-like receptor 1/2 (Homo sapiens); assay: Induction of human TLR2/TLR1 heterodimerization expressed in insect Hi5 cells by size exclusion chromatography; in short: as §2
[21] = molecular target: Toll-like receptor 2 (Homo sapiens) (UniProt O60603); assay: Induction of human TLR2 homodimerization expressed in insect Hi5 cells by size exclusion chromatography; in short: as §2
[22] = species on record: Homo sapiens; assay: Agonist activity at human TLR2/TLR1 F312A mutant expressed in HEK293T cells coexpressing NF-kappaB-driven luciferase reporter at 50 ng/ml after 6 hrs by luciferase reporter gene assay; type: cell-based; in short: as §1
[23] = species on record: Homo sapiens; assay: Agonist activity at human TLR2/TLR1 Y320A mutant expressed in HEK293T cells coexpressing NF-kappaB-driven luciferase reporter at 50 ng/ml after 6 hrs by luciferase reporter gene assay; type: cell-based; in short: as §1
[24] = species on record: Homo sapiens; assay: Agonist activity at human TLR2/TLR1 I319A mutant expressed in HEK293T cells coexpressing NF-kappaB-driven luciferase reporter at 50 ng/ml after 6 hrs by luciferase reporter gene assay; type: cell-based; in short: as §1
[25] = species on record: Homo sapiens; assay: Agonist activity at human TLR2/TLR1 W258A mutant expressed in HEK293T cells coexpressing NF-kappaB-driven luciferase reporter at 50 ng/ml after 6 hrs by luciferase reporter gene assay; type: cell-based; in short: as §1
[26] = species on record: Homo sapiens; assay: Agonist activity at human TLR2/TLR1 F314A mutant expressed in HEK293T cells coexpressing NF-kappaB-driven luciferase reporter at 50 ng/ml after 6 hrs by luciferase reporter gene assay; type: cell-based; in short: as §1
[27] = species on record: Homo sapiens; assay: Agonist activity at human TLR2/TLR1 V339A mutant expressed in HEK293T cells coexpressing NF-kappaB-driven luciferase reporter at 50 ng/ml after 6 hrs by luciferase reporter gene assay; type: cell-based; in short: as §1
[28] = species on record: Homo sapiens; assay: Agonist activity at human TLR2/TLR1 H340A mutant expressed in HEK293T cells coexpressing NF-kappaB-driven luciferase reporter at 50 ng/ml after 6 hrs by luciferase reporter gene assay; type: cell-based; in short: as §1
[29] = species on record: Homo sapiens; assay: Agonist activity at human TLR1/TLR2 Y323A mutant expressed in HEK293T cells coexpressing NF-kappaB-driven luciferase reporter at 20 ng/ml after 6 hrs by luciferase reporter gene assay; type: cell-based; in short: as §1
[30] = species on record: Homo sapiens; assay: Agonist activity at human TLR1/TLR2 Y325A mutant expressed in HEK293T cells coexpressing NF-kappaB-driven luciferase reporter at 20 ng/ml after 6 hrs by luciferase reporter gene assay; type: cell-based; in short: as §1
[31] = species on record: Homo sapiens; assay: Agonist activity at human TLR1/TLR2 V348A mutant expressed in HEK293T cells coexpressing NF-kappaB-driven luciferase reporter at 20 ng/ml after 6 hrs by luciferase reporter gene assay; type: cell-based; in short: as §1
[32] = species on record: Homo sapiens; assay: Agonist activity at human TLR1/TLR2 F349A mutant expressed in HEK293T cells coexpressing NF-kappaB-driven luciferase reporter at 20 ng/ml after 6 hrs by luciferase reporter gene assay; type: cell-based; in short: as §1
[33] = species on record: Homo sapiens; assay: Agonist activity at human TLR1/TLR2 D327A mutant expressed in HEK293T cells coexpressing NF-kappaB-driven luciferase reporter at 20 ng/ml after 6 hrs by luciferase reporter gene assay; type: cell-based; in short: as §1
[34] = species on record: Homo sapiens; assay: Agonist activity at human TLR1/TLR2 L328A mutant expressed in HEK293T cells coexpressing NF-kappaB-driven luciferase reporter at 20 ng/ml after 6 hrs by luciferase reporter gene assay; type: cell-based; in short: as §1
[35] = species on record: Homo sapiens; assay: Agonist activity at human TLR1/TLR2 Y332A mutant expressed in HEK293T cells coexpressing NF-kappaB-driven luciferase reporter at 20 ng/ml after 6 hrs by luciferase reporter gene assay; type: cell-based; in short: as §1
[36] = species on record: Homo sapiens; assay: Agonist activity at human TLR1/TLR2 L350A mutant expressed in HEK293T cells coexpressing NF-kappaB-driven luciferase reporter at 20 ng/ml after 6 hrs by luciferase reporter gene assay; type: cell-based; in short: as §1
[37] = species on record: Homo sapiens; assay: Agonist activity at human TLR1/TLR2 Y376 mutant expressed in HEK293T cells coexpressing NF-kappaB-driven luciferase reporter at 20 ng/ml after 6 hrs by luciferase reporter gene assay; type: cell-based; in short: as §1

Sequence of Toll-like receptor 2 (Homo sapiens) (O60603 whole entry): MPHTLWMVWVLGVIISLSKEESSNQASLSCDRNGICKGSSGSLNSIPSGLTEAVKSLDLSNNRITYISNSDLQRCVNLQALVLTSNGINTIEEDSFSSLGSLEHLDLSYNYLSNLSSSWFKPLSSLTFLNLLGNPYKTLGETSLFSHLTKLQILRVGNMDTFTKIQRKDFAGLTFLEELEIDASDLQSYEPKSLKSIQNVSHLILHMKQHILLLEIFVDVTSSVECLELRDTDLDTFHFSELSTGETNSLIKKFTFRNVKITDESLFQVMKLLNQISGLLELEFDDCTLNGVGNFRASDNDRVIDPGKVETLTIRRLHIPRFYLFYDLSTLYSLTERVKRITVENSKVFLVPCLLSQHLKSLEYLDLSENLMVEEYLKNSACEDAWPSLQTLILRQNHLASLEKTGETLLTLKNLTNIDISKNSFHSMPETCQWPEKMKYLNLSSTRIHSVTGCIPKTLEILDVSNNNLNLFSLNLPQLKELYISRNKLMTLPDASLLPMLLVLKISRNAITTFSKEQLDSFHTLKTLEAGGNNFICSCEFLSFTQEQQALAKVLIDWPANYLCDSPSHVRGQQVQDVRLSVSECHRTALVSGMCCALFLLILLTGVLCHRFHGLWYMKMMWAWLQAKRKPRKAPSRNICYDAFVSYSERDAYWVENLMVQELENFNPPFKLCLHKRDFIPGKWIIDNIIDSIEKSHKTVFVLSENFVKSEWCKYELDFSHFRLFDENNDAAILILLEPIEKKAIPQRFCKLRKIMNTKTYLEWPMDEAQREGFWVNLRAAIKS

## O=C(N[C@H]1C[C@@H]1c1ccccc1)[C@@H]1CN(C(=O)c2ccc(C(=O)N3C[C@@H](C(=O)N[C@H]4C[C@@H]4c4ccccc4)[C@H](C(=O)N[C@H]4C[C@@H]4c4ccccc4)C3)cc2)C[C@H]1C(=O)N[C@H]1C[C@@H]1c1ccccc1
[1]
  Activity: inactive
[2]
  Activity: inactive
[3]
  Activity: inactive
[4]
  Activity: inactive
[5]
  Activity: Active
[6]
  Activity: Active
[7]
  Activity: inactive
[8]
  Activity: inactive
[9]
  Activity: inactive
[10]
  Activity: inactive
[11]
  Activity: inactive
[12]
  Activity: inactive
[13]
  Activity: Active
[14]
  Activity: Active
[15]
  Activity: Active
[16]
  Activity: Active
[17]
  Activity: Active

## O=C(N[C@H]1C[C@@H]1c1ccccc1)[C@@H]1CN(C(=O)c2ccccc2)C[C@H]1C(=O)N[C@H]1C[C@@H]1c1ccccc1
[18]
  inhibition: Active
[19]
  inhibition: Active

## CCCCCCCCCCCCCCCC(=O)NC(CSCC(COC(=O)CCCCCCCCCCCCCCC)OC(=O)CCCCCCCCCCCCCCC)C(=O)N[C@@H](CO)C(=O)N[C@@H](CCCCN)C(=O)N[C@@H](CCCCN)C(=O)N[C@@H](CCCCN)C(=O)N[C@@H](CCCCN)C(=O)O (stereo partly drawn) (Palmitoyl-[ξC](X1)SKKKK-OH)
[20]
  Activity: Active
[21]
  Activity: inactive
[22]
  Activity: inactive
[23]
  Activity: inactive
[24]
  Activity: inactive
[25]
  Activity: inactive
[4]
  Activity: inactive
[26]
  Activity: inactive
[27]
  Activity: inactive
[28]
  Activity: inactive
[29]
  Activity: inactive
[30]
  Activity: inactive
[31]
  Activity: inactive
[32]
  Activity: inactive
[33]
  Activity: inactive
[34]
  Activity: inactive
[35]
  Activity: inactive
[36]
  Activity: inactive
[37]
  Activity: inactive
